Converted amounts (≈) assume the structure as drawn. The source made the active and inactive calls. No cut-off for these calls is given here.
Legend:
Staphylococcus aureus [1] = assay: Antibacterial activity against methicillin resistant Staphylococcus aureus NRS384 USA300 assessed as inhibition of bacterial growth incubated for 18 to 20 hrs by CLSI protocol based broth microdilution method; assay type: functional; settings: time 18-20 hrs
Procedure, shortened: (§1)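 Broth microdilution against staphylococcal clinical isolates. Each strain was prepared as a 0.5 McFarland suspension and diluted in cation-adjusted Mueller Hinton broth to ~5 × 10^5 CFU mL−1. Serial dilutions of test agents in DMSO stock were incubated with the bacteria, and the MIC was recorded.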

Staphylococcus aureus [2] = assay: Antibacterial activity against methicillin resistant Staphylococcus aureus 123 assessed as inhibition of bacterial growth incubated for 18 to 20 hrs by CLSI protocol based broth microdilution method; assay type: functional; settings: time 18-20 hrs; procedure, shortened: as §1
Staphylococcus aureus [3] = assay: Antibacterial activity against methicillin resistant Staphylococcus aureus 384 assessed as inhibition of bacterial growth incubated for 18 to 20 hrs by CLSI protocol based broth microdilution method; assay type: functional; settings: time 18-20 hrs; procedure, shortened: as §1
Staphylococcus aureus [4] = assay: Antibacterial activity against methicillin resistant Staphylococcus aureus 119 assessed as inhibition of bacterial growth incubated for 18 to 20 hrs by CLSI protocol based broth microdilution method; assay type: functional; settings: time 18-20 hrs; procedure, shortened: as §1
Staphylococcus aureus [5] = assay: Antibacterial activity against methicillin resistant Staphylococcus aureus 385 assessed as inhibition of bacterial growth incubated for 18 to 20 hrs by CLSI protocol based broth microdilution method; assay type: functional; settings: time 18-20 hrs; procedure, shortened: as §1
Staphylococcus aureus [6] = assay: Antibacterial activity against methicillin resistant Staphylococcus aureus 386 assessed as inhibition of bacterial growth incubated for 18 to 20 hrs by CLSI protocol based broth microdilution method; assay type: functional; settings: time 18-20 hrs; procedure, shortened: as §1
Staphylococcus aureus [7] = assay: Antibacterial activity against vancomycin resistant Staphylococcus aureus 10 assessed as inhibition of bacterial growth incubated for 18 to 20 hrs by CLSI protocol based broth microdilution method; assay type: functional; settings: time 18-20 hrs; procedure, shortened: as §1
Staphylococcus aureus [8] = assay: Antibacterial activity against vancomycin resistant Staphylococcus aureus 12 assessed as inhibition of bacterial growth incubated for 18 to 20 hrs by CLSI protocol based broth microdilution method; assay type: functional; settings: time 18-20 hrs; procedure, shortened: as §1
Staphylococcus aureus [9] = assay: Antibacterial activity against vancomycin resistant Staphylococcus aureus 9 assessed as inhibition of bacterial growth incubated for 18 to 20 hrs by CLSI protocol based broth microdilution method; assay type: functional; settings: time 18-20 hrs; procedure, shortened: as §1
Staphylococcus aureus [10] = assay: Antibacterial activity against methicillin sensitive Staphylococcus aureus 107 assessed as inhibition of bacterial growth incubated for 18 to 20 hrs by CLSI protocol based broth microdilution method; assay type: functional; settings: time 18-20 hrs; procedure, shortened: as §1
Staphylococcus aureus [11] = assay: Antibacterial activity against methicillin sensitive Staphylococcus aureus 6538 assessed as inhibition of bacterial growth incubated for 18 to 20 hrs by CLSI protocol based broth microdilution method; assay type: functional; settings: time 18-20 hrs; procedure, shortened: as §1
[12] = test system: Staphylococcus epidermidis; assay: Antibacterial activity against Staphylococcus epidermidis 101 assessed as inhibition of bacterial growth incubated for 18 to 20 hrs by CLSI protocol based broth microdilution method; assay type: functional; settings: time 18-20 hrs
Procedure, shortened: (§2)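 Staphylococcal and E. coli strains were diluted from a 0.5 McFarland suspension in cation-adjusted Mueller Hinton broth to ~5 × 10^5 CFU mL−1. They were incubated with serial dilutions of test agent in broth microdilution, and the MIC was recorded.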

Streptococcus pneumoniae [13] = assay: Antibacterial activity against Streptococcus pneumoniae 700677 assessed as inhibition of bacterial growth incubated for 18 to 20 hrs by CLSI protocol based broth microdilution method; assay type: functional; settings: time 18-20 hrs
Procedure, shortened: (§3)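 Streptococci were diluted from a 0.5 McFarland suspension in cation-adjusted Mueller Hinton broth with 5% lysed horse blood. They were incubated with serial dilutions of test agent in broth microdilution, and the MIC was recorded.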

Streptococcus pneumoniae [14] = assay: Antibacterial activity against Streptococcus pneumoniae 51916 assessed as inhibition of bacterial growth incubated for 18 to 20 hrs by CLSI protocol based broth microdilution method; assay type: functional; settings: time 18-20 hrs; procedure, shortened: as §3
Streptococcus pyogenes [15] = assay: Antibacterial activity against Streptococcus pyogenes MGAS 1882 assessed as inhibition of bacterial growth incubated for 18 to 20 hrs by CLSI protocol based broth microdilution method; assay type: functional; settings: time 18-20 hrs; procedure, shortened: as §3
Streptococcus pyogenes [16] = assay: Antibacterial activity against Streptococcus pyogenes MGAS 9882 assessed as inhibition of bacterial growth incubated for 18 to 20 hrs by CLSI protocol based broth microdilution method; assay type: functional; settings: time 18-20 hrs; procedure, shortened: as §3
Streptococcus mutans = assay: Antibacterial activity against Streptococcus mutans 25175 assessed as inhibition of bacterial growth incubated for 18 to 20 hrs by CLSI protocol based broth microdilution method; assay type: functional; settings: time 18-20 hrs; procedure, shortened: as §3
Enterococcus faecalis = assay: Antibacterial activity against Enterococcus faecalis 51299 assessed as inhibition of bacterial growth incubated for 18 to 20 hrs by CLSI protocol based broth microdilution method; assay type: functional; settings: time 18-20 hrs
Procedure, shortened: (§4)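 Enterococci and L. monocytogenes were diluted from a 0.5 McFarland suspension in TSB. They were incubated with serial dilutions of test agent in broth microdilution, and the MIC was recorded.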

Enterococcus faecium = assay: Antibacterial activity against Enterococcus faecium 700221 assessed as inhibition of bacterial growth incubated for 18 to 20 hrs by CLSI protocol based broth microdilution method; assay type: functional; settings: time 18-20 hrs; procedure, shortened: as §4
Listeria monocytogenes = assay: Antibacterial activity against Listeria monocytogenes 19111 assessed as inhibition of bacterial growth incubated for 18 to 20 hrs by CLSI protocol based broth microdilution method; assay type: functional; settings: time 18-20 hrs; procedure, shortened: as §4
Staphylococcus aureus [17] = assay: Antibacterial activity against methicillin resistant Staphylococcus aureus 123 assessed as inhibition of bacterial growth at 0.5 ug/ml incubated for 18 to 20 hrs by CLSI protocol based broth microdilution method; assay type: functional, organism-based; settings: dose 0.5 µg/ml, time 18-20 hrs
Staphylococcus aureus [18] = assay: Antibacterial activity against methicillin resistant Staphylococcus aureus 384 assessed as inhibition of bacterial growth at 0.5 ug/ml incubated for 18 to 20 hrs by CLSI protocol based broth microdilution method; assay type: functional, organism-based; settings: dose 0.5 µg/ml, time 18-20 hrs
Staphylococcus aureus [19] = assay: Antibacterial activity against methicillin resistant Staphylococcus aureus 119 assessed as inhibition of bacterial growth at 0.5 ug/ml incubated for 18 to 20 hrs by CLSI protocol based broth microdilution method; assay type: functional, organism-based; settings: dose 0.5 µg/ml, time 18-20 hrs
Staphylococcus aureus [20] = assay: Antibacterial activity against methicillin resistant Staphylococcus aureus 385 assessed as inhibition of bacterial growth at 0.5 ug/ml incubated for 18 to 20 hrs by CLSI protocol based broth microdilution method; assay type: functional, organism-based; settings: dose 0.5 µg/ml, time 18-20 hrs
Staphylococcus aureus [21] = assay: Antibacterial activity against methicillin resistant Staphylococcus aureus 386 assessed as inhibition of bacterial growth at 0.5 ug/ml incubated for 18 to 20 hrs by CLSI protocol based broth microdilution method; assay type: functional, organism-based; settings: dose 0.5 µg/ml, time 18-20 hrs
Staphylococcus aureus [22] = assay: Antibacterial activity against vancomycin resistant Staphylococcus aureus 10 assessed as inhibition of bacterial growth at 0.5 ug/ml incubated for 18 to 20 hrs by CLSI protocol based broth microdilution method; assay type: functional, organism-based; settings: dose 0.5 µg/ml, time 18-20 hrs
Staphylococcus aureus [23] = assay: Antibacterial activity against vancomycin resistant Staphylococcus aureus 12 assessed as inhibition of bacterial growth at 0.5 ug/ml incubated for 18 to 20 hrs by CLSI protocol based broth microdilution method; assay type: functional, organism-based; settings: dose 0.5 µg/ml, time 18-20 hrs
Staphylococcus aureus [24] = assay: Antibacterial activity against vancomycin resistant Staphylococcus aureus 9 assessed as inhibition of bacterial growth at 0.5 ug/ml incubated for 18 to 20 hrs by CLSI protocol based broth microdilution method; assay type: functional, organism-based; settings: dose 0.5 µg/ml, time 18-20 hrs
Staphylococcus aureus [25] = assay: Antibacterial activity against methicillin sensitive Staphylococcus aureus 107 assessed as inhibition of bacterial growth at 0.5 ug/ml incubated for 18 to 20 hrs by CLSI protocol based broth microdilution method; assay type: functional, organism-based; settings: dose 0.5 µg/ml, time 18-20 hrs; procedure, shortened: as §2
Staphylococcus aureus [26] = assay: Antibacterial activity against methicillin sensitive Staphylococcus aureus 6538 assessed as inhibition of bacterial growth at 0.5 ug/ml incubated for 18 to 20 hrs by CLSI protocol based broth microdilution method; assay type: functional, organism-based; settings: dose 0.5 µg/ml, time 18-20 hrs; procedure, shortened: as §2
Vero = assay: Cytotoxicity against African green monkey Vero cells assessed as reduction in cell viability at 64 ug/ml incubated for 24 hrs by MTS assay; assay type: toxicity, cell-based; settings: chlorocebus sabaeus, dose 64 µg/ml
Procedure, shortened: (§5)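 Vero or HaCaT cells were exposed to 32, 64 and 128 μg mL−1 compound in triplicate for 24 h at 37 °C, 5% CO2, with a DMSO control. MTS was then added for 4 h and OD490 read. Analysis used two-way ANOVA with Dunnett's post hoc test (p < 0.05).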

[27] = Cytotoxicity against human HaCaT cells assessed as tolerance by measuring cell viability at 64 ug/ml incubated for 24 hrs by MTS assay relative to control; assay type: toxicity, cell-based; settings: at 64 µg/mL, read-out: Activity; procedure, shortened: as §5
Staphylococcus aureus [28] = assay: Post antibiotic effect against methicillin resistant Staphylococcus aureus NRS384 USA300 assessed as time required for 1 log10 increase in CFU at 5 times of MIC incubated for 2 hrs followed by replacement with drug free medium and measured after 18-24 hrs; assay type: functional
Procedure, shortened: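 MRSA USA300 at ~10^6 CFU mL−1 was exposed for 2 h to 5× MIC of test agent, with vancomycin or DMSO as controls. Drug was removed by 1:1000 dilution in fresh TSB. Cultures were incubated at 37 °C with 180 rpm shaking and sampled hourly for 8 h, with viable counts on MSA read after 18–24 h. PAE = T − C, where T and C are the times for a 1 log10 rise in the test and control cultures.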

Structure (SMILES) | MIC (Staphylococcus aureus [1]; read-out: MIC) [µg/mL] | Activity (Staphylococcus aureus [17]) | Activity (Staphylococcus aureus [18]) | Activity (Staphylococcus aureus [19]) | Activity (Staphylococcus aureus [20]) | Activity (Staphylococcus aureus [21]) | Activity (Staphylococcus aureus [22]) | Activity (Staphylococcus aureus [23]) | Activity (Staphylococcus aureus [24]) | Activity (Staphylococcus aureus [25]) | Activity (Staphylococcus aureus [26]) | Activity (Vero) | viability at 24 h, 64 ug/ml [27] [%] | other results
CCCCC#Cc1ccc(NC(=O)Nc2ccc(/C(C)=N/NC(=N)N)cc2)cc1 | 0.5 (≈ 1.28 µM) | Active | Active | Active | Active | Active | Active | Active | Active | Active | Active | Non-Toxic | – | MIC (Staphylococcus aureus [2]): 0.5 µg/mL (≈ 1.28 µM); MIC (Staphylococcus aureus [3]): 0.5 µg/mL (≈ 1.28 µM); MIC (Staphylococcus aureus [4]): 0.5 µg/mL (≈ 1.28 µM); MIC (Staphylococcus aureus [5]): 0.5 µg/mL (≈ 1.28 µM); MIC (Staphylococcus aureus [6]): 0.5 µg/mL (≈ 1.28 µM); MIC (Staphylococcus aureus [7]): 0.5 µg/mL (≈ 1.28 µM); MIC (Staphylococcus aureus [8]): 0.5 µg/mL (≈ 1.28 µM); MIC (Staphylococcus aureus [9]): 0.5 µg/mL (≈ 1.28 µM); MIC (Staphylococcus aureus [10]): 0.5 µg/mL (≈ 1.28 µM); MIC (Staphylococcus aureus [11]): 0.5 µg/mL (≈ 1.28 µM); MIC [12]: 0.5 µg/mL (≈ 1.28 µM); MIC (Streptococcus pneumoniae [13]): 0.5 µg/mL (≈ 1.28 µM); MIC (Streptococcus pneumoniae [14]): 0.5 µg/mL (≈ 1.28 µM); MIC (Streptococcus pyogenes [15]): 0.5 µg/mL (≈ 1.28 µM); MIC (Streptococcus pyogenes [16]): 0.5 µg/mL (≈ 1.28 µM); MIC (Streptococcus mutans): 0.5 µg/mL (≈ 1.28 µM); MIC (Enterococcus faecalis): 0.5 µg/mL (≈ 1.28 µM); MIC (Enterococcus faecium): 0.5 µg/mL (≈ 1.28 µM); MIC (Listeria monocytogenes): 0.5 µg/mL (≈ 1.28 µM)
C/C(=N\NC(=N)N)c1ccc(NC(=O)Nc2ccc(C#CC(O)CC(C)C)cc2)cc1 (stereo not drawn) | – | Active | Active | Active | Active | Active | Active | Active | Active | Active | Active | – | – | –
C/C(=N\NC(=N)N)c1ccc(NC(=O)Nc2ccc(C#CC3CCCC3)cc2)cc1 | – | Active | Active | Active | Active | Active | Active | Active | Active | Active | Active | Non-Toxic | 100 | MIC (Staphylococcus aureus [1]): 2 µg/mL (≈ 4.97 µM)
CN[C@H](CC(C)C)C(=O)N[C@H]1C(=O)N[C@@H](CC(N)=O)C(=O)N[C@H]2C(=O)N[C@H]3C(=O)N[C@H](C(=O)N[C@H](C(=O)O)c4cc(O)cc(O)c4-c4cc3ccc4O)[C@H](O)c3ccc(c(Cl)c3)Oc3cc2cc(c3O[C@@H]2O[C@H](CO)[C@@H](O)[C@H](O)[C@H]2O[C@H]2C[C@](C)(N)[C@H](O)[C@H](C)O2)Oc2ccc(cc2Cl)[C@H]1O [VANCOMYCIN] | – | Active | Active | Active | Active | Active | Active | Active | Active | Active | Active | – | – | Time (Staphylococcus aureus [28]): 4 h
CCCCCCC#Cc1ccc(NC(=O)Nc2ccc(/C(C)=N/NC(=N)N)cc2)cc1 | 0.5 (≈ 1.19 µM) | Active | Active | Active | Active | Active | Active | Active | Active | Active | Active | Non-Toxic | 100 | –
CC(=O)NC[C@H]1CN(c2ccc(N3CCOCC3)c(F)c2)C(=O)O1 | – | Active | Active | Active | Active | Active | Active | Active | Active | Active | Active | – | – | –

Reference: ChEMBL document CHEMBL5230171, “Expanding the structure-activity relationships of alkynyl diphenylurea scaffold as promising antibacterial agents” (RSC Med Chem, 2023)
